# Reference: ChEMBL document CHEMBL2157922, “Synthesis and antifungal activity of diverse C-2 pyridinyl and pyridinylvinyl substituted quinolines” (2012)
# Columns and labels:
# [1] = tested on: Aspergillus flavus; experiment: Antifungal activity against Aspergillus flavus ATCC 9170 after 48 hrs by broth microdilution technique; assay type: functional; conditions: ATCC 9170, 48 h
# How it was run: (§1)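 Moulds and dermatophytes were run by CLSI broth microdilution in MOPS-buffered RPMI-1640 at pH 7.0. Aspergillus was incubated at 30 °C and dermatophytes at 28–30 °C, in a moist, dark chamber. MIC100, the lowest concentration with no visible growth, was read visually at a time set by growth of the control fungus.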
# [2] = tested on: Candida albicans; experiment: Antifungal activity against Candida albicans CCC 125 after 48 hrs by broth microdilution technique; assay type: functional; conditions: CCC 125, 48 h
# [3] = tested on: Candida tropicalis; experiment: Antifungal activity against Candida tropicalis CCC 131 after 48 hrs by broth microdilution technique; assay type: functional; conditions: CCC 131, 48 h
# [4] = tested on: Cryptococcus neoformans; experiment: Antifungal activity against Cryptococcus neoformans IM 042074 after 48 hrs by broth microdilution technique; assay type: functional; conditions: IM 042074, 48 h
# How it was run: (§2)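 C. neoformans was tested by 96-well RPMI-1640 microdilution, with DMSO-matched growth and sterility control wells. Plates were incubated 48 h at 30 °C in a moist, dark chamber and read at OD405. % inhibition = 100 − (CTW − SCW)/(GCW − SCW), in duplicate. For the clinical isolates, MIC80 and MIC50 are the lowest concentrations giving 80% and 50% inhibition.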
# [5] = tested on: Cryptococcus neoformans; experiment: Antifungal activity against Cryptococcus neoformans IM 983036 after 48 hrs by broth microdilution technique; assay type: functional; conditions: IM 983036, 48 h; how it was run: as §2
# [6] = tested on: Candida albicans; experiment: Antifungal activity against Candida albicans CCC 129 after 48 hrs by broth microdilution technique; assay type: functional; conditions: CCC 129, 48 h
# [7] = tested on: Candida albicans; experiment: Antifungal activity against Candida albicans ATCC 10231 at 31.2 ug/ml after 24 hrs; assay type: functional; conditions: ATCC 10231, 24 h
# How it was run: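 C. albicans was grown in 96-well RPMI-1640 broth microdilution with compound wells diluted from DMSO stocks. Growth wells with matched DMSO and sterility wells were included. After 24 h at 30 °C in a moist, dark chamber, OD405 was read. % inhibition = 100 − (CTW − SCW)/(GCW − SCW) OD, done in duplicate.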
# [8] = tested on: Nannizzia gypsea; experiment: Antifungal activity against Microsporum gypseum CCC 115 after 48 hrs by broth microdilution technique; assay type: functional; conditions: CCC 115, 48 h; how it was run: as §1
# [9] = tested on: Aspergillus niger; experiment: Antifungal activity against Aspergillus niger ATCC 9029 after 48 hrs by broth microdilution technique; assay type: functional; conditions: ATCC 9029, 48 h; how it was run: as §1
# [10] = tested on: Aspergillus fumigatus; experiment: Antifungal activity against Aspergillus fumigatus ATCC 26934 after 48 hrs by broth microdilution technique; assay type: functional; conditions: ATCC 26934, 48 h; how it was run: as §1
# [11] = tested on: Trichophyton rubrum; experiment: Antifungal activity against Trichophyton rubrum CCC 113 after 48 hrs by broth microdilution technique; assay type: functional; conditions: CCC 113, 48 h
# [12] = tested on: Candida albicans; experiment: Antifungal activity against Candida albicans CCC 128 after 48 hrs by broth microdilution technique; assay type: functional; conditions: CCC 128, 48 h
# [13] = tested on: Trichophyton mentagrophytes; experiment: Antifungal activity against Trichophyton mentagrophytes ATCC 9972 after 48 hrs by broth microdilution technique; assay type: functional; conditions: ATCC 9972, 48 h; how it was run: as §1
# [14] = tested on: Candida parapsilosis; experiment: Antifungal activity against Candida parapsilosis CCC 124 after 48 hrs by broth microdilution technique; assay type: functional; conditions: Lodderomyces parapsilosis, CCC 124, 48 h
# [15] = tested on: Candida albicans; experiment: Antifungal activity against Candida albicans ATCC 10231 after 48 hrs by broth microdilution technique; assay type: functional; conditions: ATCC 10231, 48 h
# How it was run: (§3)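 Yeasts were tested by CLSI broth microdilution in RPMI-1640 buffered to pH 7.0 with MOPS, with compound from 250 down to 0.98 in DMSO stocks. Trays were held at 30 °C in a moist, dark chamber. MIC100, the lowest concentration giving total visual inhibition against the growth control, was read by eye at 48 h.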
# [16] = tested on: Nakaseomyces glabratus; experiment: Antifungal activity against Candida glabrata CCC 115 after 48 hrs by broth microdilution technique; assay type: functional; conditions: CCC 115, 48 h
# [17] = tested on: Candida albicans; experiment: Antifungal activity against Candida albicans CCC 127 after 48 hrs by broth microdilution technique; assay type: functional; conditions: CCC 127, 48 h
# [18] = tested on: Candida albicans; experiment: Antifungal activity against Candida albicans CCC 130 after 24 hrs by broth microdilution technique; conditions: CCC 130, 24 h
# [19] = tested on: Candida albicans; experiment: Antifungal activity against Candida albicans CCC 130 after 48 hrs by broth microdilution technique; assay type: functional; conditions: CCC 130, 48 h
# [20] = tested on: Cryptococcus neoformans; experiment: Antifungal activity against Cryptococcus neoformans IM 972751 after 48 hrs by broth microdilution technique; assay type: functional; conditions: IM 972751, 48 h; how it was run: as §2
# [21] = tested on: Cryptococcus neoformans; experiment: Antifungal activity against Cryptococcus neoformans IM 983040 after 48 hrs by broth microdilution technique; assay type: functional; conditions: IM 983040, 48 h; how it was run: as §2
# [22] = tested on: Saccharomyces cerevisiae; experiment: Antifungal activity against Saccharomyces cerevisiae ATCC 9763 after 48 hrs by broth microdilution technique; assay type: functional; conditions: ATCC 9763, 48 h; how it was run: as §3
# [23] = tested on: Candida albicans; experiment: Antifungal activity against Candida albicans CCC 126 after 48 hrs by broth microdilution technique; assay type: functional; conditions: CCC 126, 48 h
# [24] = tested on: Cryptococcus neoformans; experiment: Antifungal activity against Cryptococcus neoformans ATCC 32264 at 31.2 ug/ml after 48 hrs; assay type: functional; conditions: ATCC 32264, 48 h; how it was run: as §2
# [25] = tested on: Cryptococcus neoformans; experiment: Antifungal activity against Cryptococcus neoformans ATCC 32264 after 48 hrs by broth microdilution technique; assay type: functional; conditions: ATCC 32264, 48 h; how it was run: as §3
# [26] = tested on: Cryptococcus neoformans; experiment: Antifungal activity against Cryptococcus neoformans IM 00319 after 48 hrs by broth microdilution technique; assay type: functional; conditions: IM 00319, 48 h; how it was run: as §2
# [27] = tested on: Cryptococcus neoformans; experiment: Antifungal activity against Cryptococcus neoformans IM 972724 after 48 hrs by broth microdilution technique; assay type: functional; conditions: IM 972724, 48 h; how it was run: as §2
# [28] = tested on: Pichia kudriavzevii; experiment: Antifungal activity against Candida krusei CCC 117 after 48 hrs by broth microdilution technique; assay type: functional; conditions: CCC 117, 48 h
smiles,measurement,setting,value
Fc1ccc2nc(/C=C/c3ccccn3)ccc2c1,MFC,[1],> 250 µg/mL
same,MIC,[1],250 µg/mL
same,MIC50,[2],15.6 µg/mL
same,MIC80,[2],31.2 µg/mL
same,MIC50,[3],62.5 µg/mL
same,MIC80,[3],125 µg/mL
same,MIC50,[4],15.6 µg/mL
same,MIC80,[4],62.5 µg/mL
same,MIC50,[5],31.2 µg/mL
same,MIC80,[5],62.5 µg/mL
same,MIC50,[6],31.2 µg/mL
same,MIC80,[6],62.5 µg/mL
same,inhibition at 31.2 µg/mL,[7],80%
same,MFC,[8],> 250 µg/mL
same,MIC,[8],125 µg/mL
same,MIC,[9],> 250 µg/mL
same,MFC,[10],> 250 µg/mL
same,MIC,[10],250 µg/mL
same,MFC,[11],> 250 µg/mL
same,MIC,[11],125 µg/mL
same,MIC50,[12],31.2 µg/mL
same,MIC80,[12],62.5 µg/mL
same,MFC,[13],> 250 µg/mL
same,MIC,[13],125 µg/mL
same,MIC50,[14],7.8 µg/mL
same,MIC80,[14],15.6 µg/mL
same,MFC,[15],> 250 µg/mL
same,MIC,[15],125 µg/mL
same,MIC50,[15],15.6 µg/mL
same,MIC80,[15],31.2 µg/mL
same,MIC50,[16],15.6 µg/mL
same,MIC80,[16],31.2 µg/mL
same,MIC50,[17],31.2 µg/mL
same,MIC80,[17],62.5 µg/mL
same,MIC50,[18],15.6 µg/mL
same,MIC80,[19],31.2 µg/mL
same,MIC50,[20],15.6 µg/mL
same,MIC80,[20],31.2 µg/mL
same,MIC50,[21],31.2 µg/mL
same,MIC80,[21],62.5 µg/mL
same,MFC,[22],> 250 µg/mL
same,MIC,[22],250 µg/mL
same,MIC50,[23],62.5 µg/mL
same,MIC80,[23],62.5 µg/mL
same,inhibition at 31.2 µg/mL,[24],80%
same,MFC,[25],> 250 µg/mL
same,MIC,[25],125 µg/mL
same,MIC50,[25],15.6 µg/mL
same,MIC80,[25],31.2 µg/mL
same,MIC50,[26],15.6 µg/mL
same,MIC80,[26],62.5 µg/mL
same,MIC50,[27],31.2 µg/mL
same,MIC80,[27],62.5 µg/mL
same,MIC50,[28],15.6 µg/mL
same,MIC80,[28],31.2 µg/mL
